How the values were obtained:
[1] = target: T1, Cholecystokinin receptor type A (Cavia porcellus, UniProt Q63931); assay: Binding affinity against CCK-A receptor in guinea pig pancreatic membranes; assay type: cell membranes
T1 sequence (Q63931 whole entry): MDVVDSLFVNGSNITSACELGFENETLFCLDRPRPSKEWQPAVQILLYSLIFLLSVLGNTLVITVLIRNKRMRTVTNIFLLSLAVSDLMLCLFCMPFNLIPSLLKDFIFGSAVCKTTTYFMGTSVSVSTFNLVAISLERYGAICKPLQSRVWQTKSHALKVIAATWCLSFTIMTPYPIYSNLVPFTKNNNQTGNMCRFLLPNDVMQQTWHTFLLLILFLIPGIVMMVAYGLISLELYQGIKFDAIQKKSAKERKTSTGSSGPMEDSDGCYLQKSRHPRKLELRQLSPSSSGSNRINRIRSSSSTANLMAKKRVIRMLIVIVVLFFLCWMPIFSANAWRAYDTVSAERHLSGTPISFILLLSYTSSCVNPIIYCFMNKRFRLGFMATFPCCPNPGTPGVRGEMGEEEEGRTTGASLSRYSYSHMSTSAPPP
How it was run: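 Ki from displacement of [3H]pCCK8 bound to guinea-pig pancreatic membranes (CCK-A receptor).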

[2] = target: T2, Gastrin/cholecystokinin type B receptor (Rattus norvegicus, UniProt P30553); assay: Capacity to inhibit [3H]-p CCK 8 binding to membrane preparations of CHO cells transfected with the rat CCK-B receptor; assay type: cell membranes
T2 sequence (P30553 whole entry): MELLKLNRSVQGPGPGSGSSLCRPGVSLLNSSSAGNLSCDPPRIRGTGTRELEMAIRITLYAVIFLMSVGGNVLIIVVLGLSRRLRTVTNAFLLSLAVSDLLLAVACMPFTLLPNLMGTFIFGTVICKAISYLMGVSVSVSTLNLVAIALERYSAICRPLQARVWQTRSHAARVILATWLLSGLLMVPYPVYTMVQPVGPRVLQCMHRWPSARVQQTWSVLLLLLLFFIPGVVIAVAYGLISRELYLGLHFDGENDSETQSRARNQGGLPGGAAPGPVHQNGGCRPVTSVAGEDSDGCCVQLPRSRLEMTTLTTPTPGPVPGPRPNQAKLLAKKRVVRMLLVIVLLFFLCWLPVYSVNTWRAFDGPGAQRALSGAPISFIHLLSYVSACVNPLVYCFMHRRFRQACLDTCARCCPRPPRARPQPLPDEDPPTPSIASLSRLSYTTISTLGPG
How it was run: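 Ki from displacement of [3H]pCCK8 bound to membranes of CHO cells stably transfected with the rat CCK-B receptor.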

[3] = target: T2, Gastrin/cholecystokinin type B receptor; assay: Inhibitory activity against CCK-B receptor

Structure (SMILES) | Ki [1] | Ki [2] | IC50 [3]
CC(Cc1c[nH]c2ccccc12)(NC(=O)OC1[C@H]2C[C@@H]3C[C@@H](C[C@H]1C3)C2)C(=O)N1CCC(C(=O)c2ccccc2)CC1 (stereo partly drawn) | 1700 nM | 3400 nM | 
C[C@](Cc1c[nH]c2ccccc12)(NC(=O)OC1C2CC3CC(C2)CC1C3)C(=O)N1CC[C@H](Oc2ccc(Cl)cc2Cl)C[C@H]1C(=O)O (stereo partly drawn) |  | 791 nM | 
COC(=O)[C@H]1C[C@@H](Oc2ccc(Cl)cc2Cl)CCN1C(=O)[C@@](C)(Cc1c[nH]c2ccccc12)NC(=O)OC1C2CC3CC(C2)CC1C3 (stereo partly drawn) |  | 1540 nM | 
C[C@](Cc1c[nH]c2ccccc12)(NC(=O)OC1C2CC3CC(C2)CC1C3)C(=O)N(CCc1ccc(Cl)cc1)CC(=O)O (stereo partly drawn) | 1060 nM |  | 
C[C@](Cc1c[nH]c2ccccc12)(NC(=O)OC1C2CC3CC(C2)CC1C3)C(=O)N1CC[C@@H](Oc2ccc(Cl)cc2Cl)C[C@@H]1C(=O)O (stereo partly drawn) |  | 789 nM | 
C[C@@](Cc1c[nH]c2ccccc12)(NC(=O)OC1C2CC3CC(C2)CC1C3)C(=O)N1CC[C@H](Oc2ccc(Cl)cc2Cl)C[C@@H]1C(=O)O (stereo partly drawn) |  | 812 nM | 
C[C@@](Cc1c[nH]c2ccccc12)(NC(=O)OC1C2CC3CC(C2)CC1C3)C(=O)N1CC[C@H](Oc2ccc(Cl)cc2Cl)C[C@H]1C(=O)O (stereo partly drawn) | 1060 nM | 1680 nM | 217 nM
C[C@@](Cc1c[nH]c2ccccc12)(NC(=O)OC1C2CC3CC(C2)CC1C3)C(=O)N1CC[C@@H](Oc2ccc(Cl)cc2Cl)C[C@H]1C(=O)O (stereo partly drawn) |  | 896 nM | 
CC(Cc1c[nH]c2ccccc12)(NC(=O)OC1C2CC3CC(C2)CC1C3)C(=O)N1CC[C@@H](Oc2ccc(Cl)cc2Cl)C[C@@H]1C(=O)O (single isomer, unassigned) |  | 1040 nM | 

Results, then the compound that gave them:

Ki [1] | Ki [2] | IC50 [3] | Structure (SMILES)
3720 nM | 175 nM |  | C[C@](Cc1c[nH]c2ccccc12)(NC(=O)OC1C2CC3CC(C2)CC1C3)C(=O)N1CC[C@H](Oc2ccc(Cl)cc2Cl)C[C@@H]1C(=O)O (stereo partly drawn)
 | 24 nM |  | C[C@](Cc1c[nH]c2ccccc12)(NC(=O)OC1C2CC3CC(C2)CC1C3)C(=O)N1C[C@H](OCc2ccccc2)C[C@@H]1C(=O)O (stereo partly drawn)
751 nM | 15.3 nM | 37.4 nM | C[C@](Cc1c[nH]c2ccccc12)(NC(=O)OC1C2CC3CC(C2)CC1C3)C(=O)N1C[C@H](Oc2ccc(Cl)cc2Cl)C[C@@H]1C(=O)O (stereo partly drawn)
 | 18.6 nM | 389 nM | C[C@](Cc1c[nH]c2ccccc12)(NC(=O)OC1C2CC3CC(C2)CC1C3)C(=O)N1C[C@H](Oc2ccc(F)cc2F)C[C@@H]1C(=O)O (stereo partly drawn)
 | 543 nM |  | C[C@](Cc1c[nH]c2ccccc12)(NC(=O)OC1C2CC3CC(C2)CC1C3)C(=O)N1CC[C@@H](Oc2ccc(Cl)cc2Cl)C[C@H]1C(=O)O (stereo partly drawn)
 | 32.7 nM | 507 nM | C[C@](Cc1c[nH]c2ccccc12)(NC(=O)OC1C2CC3CC(C2)CC1C3)C(=O)N1C[C@H](Oc2ccc([N+](=O)[O-])cc2)C[C@@H]1C(=O)O (stereo partly drawn)

Reference: ChEMBL document CHEMBL1130826, “Novel constrained CCK-B dipeptoid antagonists derived from pipecolic acid” (Bioorg Med Chem Lett, 1998)
